Key:
5097 PDX organoids = experiment: Breast cancer PDX organoid growth, 5097 line; assay type: cell-based, human; settings: 10 nM single agent, two weeks, vs vehicle
4013 PDX organoids = experiment: Breast cancer PDX organoid growth, 4013 line; assay type: cell-based, human; settings: SI-12 10 nM, BEZ235 2 nM, two weeks
Procedure, shortened: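 Organoids derived from the 4013 PDX tumour, which came from a patient with triple-negative infiltrating ductal carcinoma. The tumour was passaged in mice eight times before use.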

MCF-7 cells = settings: read-out: IC50 for suppressing MCF-7 cell growth, ref Wang et al. 2014; cited from earlier work

CCN1CCN(Cc2ccc(Nc3ncc(F)c(-c4cc(F)c5nc(C)n(C(C)C)c5c4)n3)nc2)CC1 [Abemaciclib]
organoid numbers (5097 PDX organoids): reduced organoid numbers

Cn1c(=O)n(-c2ccc(C(C)(C)C#N)cc2)c2c3cc(-c4cnc5ccccc5c4)ccc3ncc21 [BEZ235]
organoid formation, single compound (4013 PDX organoids): could repress organoid formation

C[C@]12CC[C@H](O)C[C@H]1CC[C@@H]1[C@@H]2CC[C@]2(C)[C@@H](c3ccc(=O)oc3)CC[C@]12O [bufalin]
IC50 (MCF-7 cells): 3.2 nM

Reference: PMC8404148 (Endocrine-related cancer, 2021)
